Assay results reported in ChEMBL document CHEMBL3526002, “Tissue distribution and identification of radioactivity components at elimination phase after oral administration of [¹⁴C]CS-1036, an α-amylase inhibitor, to rats” (Drug Metab Dispos, 2013).

How the values were obtained:
Parameters in all cases: dose 5 mg/kg, dosed compound name [14C]CS-1036, route oral
Details in all cases: in vivo
Cerebellum [1] = test: Drug uptake in albino F344/DuCrlCrlj rat cerebellum assessed as ng equivalent of CS-1036 at 5 mg/kg, po after 72 hrs by liquid scintillation counting; type: ADME, organism-based
[2] = Drug uptake in albino F344/DuCrlCrlj rat mandibular gland assessed as ng equivalent of CS-1036 at 5 mg/kg, po after 72 hrs by liquid scintillation counting; type: ADME, organism-based
Small intestine [3] = test: Drug uptake in albino F344/DuCrlCrlj rat small intestine at 5 mg/kg, po after 8 hrs by liquid scintillation counting; type: ADME, organism-based
Cerebellum [4] = test: Drug uptake in albino F344/DuCrlCrlj rat cerebellum at 5 mg/kg, po after 168 hrs by liquid scintillation counting; type: ADME, organism-based
Thymus [5] = test: Drug uptake in albino F344/DuCrlCrlj rat thymus at 5 mg/kg, po after 24 hrs by liquid scintillation counting; type: ADME, organism-based
Thymus [6] = test: Drug uptake in albino F344/DuCrlCrlj rat thymus assessed as ng equivalent of CS-1036 at 5 mg/kg, po after 336 hrs by liquid scintillation counting; type: ADME, organism-based
Pancreas [7] = test: Drug uptake in albino F344/DuCrlCrlj rat pancreas at 5 mg/kg, po after 24 hrs by liquid scintillation counting; type: ADME, organism-based
Spleen [8] = test: Drug uptake in albino F344/DuCrlCrlj rat spleen assessed as ng equivalent of CS-1036 at 5 mg/kg, po after 336 hrs by liquid scintillation counting; type: ADME, organism-based
Zone of skin = test: Drug uptake in albino F344/DuCrlCrlj rat skin at 5 mg/kg, po after 24 hrs by liquid scintillation counting; type: ADME, organism-based
Large intestine = test: Drug uptake in albino F344/DuCrlCrlj rat large intestine assessed as ng equivalent of CS-1036 at 5 mg/kg, po after 72 hrs by liquid scintillation counting; type: ADME, organism-based
Stomach [9] = test: Drug uptake in albino F344/DuCrlCrlj rat stomach assessed as ng equivalent of CS-1036 at 5 mg/kg, po after 336 hrs by liquid scintillation counting; type: ADME, organism-based
[10] = Drug uptake in albino F344/DuCrlCrlj rat eyeball at 5 mg/kg, po after 168 hrs by liquid scintillation counting; type: ADME, organism-based
Kidney [11] = test: Drug uptake in albino F344/DuCrlCrlj rat kidney assessed as ng equivalent of CS-1036 at 5 mg/kg, po after 4 hrs by liquid scintillation counting; type: ADME, organism-based
Thymus [12] = test: Drug uptake in albino F344/DuCrlCrlj rat thymus at 5 mg/kg, po after 1 hr by liquid scintillation counting; type: ADME, organism-based
Cerebrum = test: Drug uptake in albino F344/DuCrlCrlj rat cerebrum assessed as ng equivalent of CS-1036 at 5 mg/kg, po after 336 hrs by liquid scintillation counting; type: ADME, organism-based
Summary of the method: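 Single oral [14C]CS-1036 at 5 mg/kg was given to male rats (159–167 g; n = 3). Cerebrum was collected after aortic bleeding at 1, 4, 8, 24, 72, 168 or 336 h, weighed, and homogenized in 2 volumes of saline. A 0.5 ml aliquot was solubilized in Soluene-350 and counted by LSC with external-standard correction. Results are in ng equivalent/g tissue from specific activity and sample weight.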

Plasma = test: Drug uptake in albino F344/DuCrlCrlj rat plasma assessed as ng equivalent of CS-1036 at 5 mg/kg, po after 8 hrs by liquid scintillation counting; type: ADME, organism-based
Kidney [13] = test: Drug uptake in albino F344/DuCrlCrlj rat kidney at 5 mg/kg, po after 168 hrs by liquid scintillation counting; type: ADME, organism-based
Spleen [14] = test: Drug uptake in albino F344/DuCrlCrlj rat spleen assessed as ng equivalent of CS-1036 at 5 mg/kg, po after 72 hrs by liquid scintillation counting; type: ADME, organism-based
[15] = Drug uptake in albino F344/DuCrlCrlj rat thyroid gland assessed as ng equivalent of CS-1036 at 5 mg/kg, po after 168 hrs by liquid scintillation counting; type: ADME, organism-based
Blood = test: Drug uptake in albino F344/DuCrlCrlj rat blood at 5 mg/kg, po after 168 hrs by liquid scintillation counting; type: ADME, organism-based
Summary of the method: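 Male F344/DuCrlCrlj rats (159–167 g; n = 3 per time point) received a single oral dose of [14C]CS-1036 at 5 mg/kg. Blood was taken from the abdominal aorta at 1, 4, 8, 24, 72, 168 and 336 h. Radioactivity was counted by LSC with external-standard efficiency correction. Results were converted to ng equivalent of CS-1036/ml using specific activity and sample volume, and reported as mean + S.D.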

Small intestine [16] = test: Drug uptake in albino F344/DuCrlCrlj rat small intestine at 5 mg/kg, po after 72 hrs by liquid scintillation counting; type: ADME, organism-based
[17] = Drug uptake in albino F344/DuCrlCrlj rat testis assessed as ng equivalent of CS-1036 at 5 mg/kg, po after 8 hrs by liquid scintillation counting; type: ADME, organism-based
[18] = Drug uptake in albino F344/DuCrlCrlj rat urinary bladder assessed as ng equivalent of CS-1036 at 5 mg/kg, po after 336 hrs by liquid scintillation counting; type: ADME, organism-based
Cerebellum [19] = test: Drug uptake in albino F344/DuCrlCrlj rat cerebellum assessed as ng equivalent of CS-1036 at 5 mg/kg, po after 8 hrs by liquid scintillation counting; type: ADME, organism-based
Adrenal gland = test: Drug uptake in albino F344/DuCrlCrlj rat adrenal gland at 5 mg/kg, po after 4 hrs by liquid scintillation counting; type: ADME, organism-based
Pancreas [20] = test: Drug uptake in albino F344/DuCrlCrlj rat pancreas assessed as ng equivalent of CS-1036 at 5 mg/kg, po after 8 hrs by liquid scintillation counting; type: ADME, organism-based
Stomach [21] = test: Drug uptake in albino F344/DuCrlCrlj rat stomach at 5 mg/kg, po after 1 hr by liquid scintillation counting; type: ADME, organism-based
Liver = test: Drug uptake in albino F344/DuCrlCrlj rat liver assessed as ng equivalent of CS-1036 at 5 mg/kg, po after 4 hrs by liquid scintillation counting; type: ADME, organism-based
Cerebellum [22] = test: Drug uptake in albino F344/DuCrlCrlj rat cerebellum assessed as ng equivalent of CS-1036 at 5 mg/kg, po after 24 hrs by liquid scintillation counting; type: ADME, organism-based
Aorta = test: Drug uptake in albino F344/DuCrlCrlj rat aorta assessed as ng equivalent of CS-1036 at 5 mg/kg, po after 24 hrs by liquid scintillation counting; type: ADME, organism-based
[23] = Drug uptake in albino F344/DuCrlCrlj rat trachea assessed as ng equivalent of CS-1036 at 5 mg/kg, po after 1 hr by liquid scintillation counting; type: ADME, organism-based
Lung = test: Drug uptake in albino F344/DuCrlCrlj rat lung assessed as ng equivalent of CS-1036 at 5 mg/kg, po after 1 hr by liquid scintillation counting; type: ADME, organism-based
[24] = Drug uptake in albino F344/DuCrlCrlj rat brown fat assessed as ng equivalent of CS-1036 at 5 mg/kg, po after 72 hrs by liquid scintillation counting; type: ADME, organism-based, Brown adipose tissue
Harderian gland = test: Drug uptake in albino F344/DuCrlCrlj rat harderian gland at 5 mg/kg, po after 4 hrs by liquid scintillation counting; type: ADME, organism-based

C[C@H]1O[C@@H](O[C@H]2[C@H](O)[C@@H](O)[C@@H](O[14C@H]3[14C@H](O)[14CH2]N[14C@@H]3[14CH2]O)O[C@@H]2CO)[C@H](O)[C@@H](O)[C@@H]1O
Radiolabel recovery (Cerebellum [1]): 6.4 ngequiv/g
Radiolabel recovery [2]: 9.5 ngequiv/g
Radiolabel recovery (Small intestine [3]): 121 ngequiv/g
Radiolabel recovery (Cerebellum [4]): 7.12 ngequiv/g
Radiolabel recovery (Thymus [5]): 53.3 ngequiv/g
Radiolabel recovery (Thymus [6]): 1.96 ngequiv/g
Radiolabel recovery (Pancreas [7]): 310 ngequiv/g
Radiolabel recovery (Spleen [8]): 2.83 ngequiv/g
Radiolabel recovery (Zone of skin): 53.9 ngequiv/g
Radiolabel recovery (Large intestine): 29.5 ngequiv/g
Radiolabel recovery (Stomach [9]): 5.1 ngequiv/g
Radiolabel recovery [10]: 4.54 ngequiv/g
Radiolabel recovery (Kidney [11]): 173 ngequiv/g
Radiolabel recovery (Thymus [12]): 23.2 ngequiv/g
Radiolabel recovery (Cerebrum): 2.36 ngequiv/g
Radiolabel recovery (Plasma): 10.8 ngequiv/ml
Radiolabel recovery (Kidney [13]): 27 ngequiv/g
Radiolabel recovery (Spleen [14]): 19.5 ngequiv/g
Radiolabel recovery [15]: 29.9 ngequiv/g
Radiolabel recovery (Blood): 8.55 ngequiv/ml
Radiolabel recovery (Small intestine [16]): 41.3 ngequiv/g
Radiolabel recovery [17]: 24.1 ngequiv/g
Radiolabel recovery [18]: 5.5 ngequiv/g
Radiolabel recovery (Cerebellum [19]): 1.18 ngequiv/g
Radiolabel recovery (Adrenal gland): 33.3 ngequiv/g
Radiolabel recovery (Pancreas [20]): 71 ngequiv/g
Radiolabel recovery (Stomach [21]): 1670 ngequiv/g
Radiolabel recovery (Liver): 93 ngequiv/g
Radiolabel recovery (Cerebellum [22]): 2.3 ngequiv/g
Radiolabel recovery (Aorta): 8.4 ngequiv/g
Radiolabel recovery [23]: 7.4 ngequiv/g
Radiolabel recovery (Lung): 3 ngequiv/g
Radiolabel recovery [24]: 136 ngequiv/g
Radiolabel recovery (Harderian gland): 39.1 ngequiv/g
